pIC50: −log10 of the molar value. Active and inactive are the calls of the source. The rule behind the calls is not given here.
Tests used:
Liver microsomes = test: Metabolic turnover in rat liver microsomes at 10 uM; format: ADME, Microsome
Procedure, shortened: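 Metabolic rate estimated by incubating compounds with rat liver microsomes, used to rank metabolic stability.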

[1] = biological target: Glucagon-like peptide 1 receptor (Homo sapiens, UniProt P43220); test: Inhibition of GLP1 receptor
Glucagon receptor [2] = biological target: Glucagon receptor (Homo sapiens, UniProt P47871); test: Inhibition of human cloned glucagon receptor expressed in BHK cells; format: cell-based
Procedure, shortened: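 Binding performed on plasma membranes from BHK cells expressing the cloned human glucagon receptor; IC50 values determined.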

[3] = Metabolic stability in rat at 2 mg/kg, iv; format: ADME, organism-based; set-up: dose 2 mg/kg, route intravenous; conditions: in vivo
Procedure, shortened: (§1)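 Rats given the compound at 4 mg/kg orally and 2 mg/kg intravenously. Plasma profiles yielded Cmax, Tmax, AUC, oral availability (F) and plasma half-life; half-life was taken from the iv dose.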

[4] = Tmax in rat at 4 mg/kg, po and 2 mg/kg, iv; format: ADME, organism-based; conditions: in vivo; procedure, shortened: as §1
[5] = Bioavailability in rat at 4 mg/kg, po; format: ADME, organism-based; conditions: in vivo; procedure, shortened: as §1
Rattus norvegicus [6] = test: AUC in rat at 4 mg/kg, po and 2 mg/kg, iv; format: ADME, organism-based, Plasma; conditions: in vivo; procedure, shortened: as §1
[7] = Cmax in rat at 4 mg/kg, po and 2 mg/kg, iv; format: ADME, organism-based; conditions: in vivo; procedure, shortened: as §1
Rattus norvegicus [8] = test: Reduction of blood glucose level in glucagon-challenged iv dosed Sprague-Dawley rat at 3 mg/kg; format: functional, organism-based; set-up: dose 3 mg/kg
Procedure, shortened: (§2)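 Rats were anesthetized and given the compound intravenously over a range of doses, 5 min before an exogenous glucagon load of 3 µg/kg. The read-out was the glucagon-stimulated rise in blood glucose.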

[9] = Metabolic stability in iv dosed dog; format: ADME, organism-based, Canis lupus familiaris; conditions: in vivo
Procedure, shortened: (§3)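 Dogs dosed orally and intravenously; oral availability and half-life after iv dosing determined.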

Rattus norvegicus [10] = test: Reduction of blood glucose level in glucagon-challenged iv dosed Sprague-Dawley rat; format: functional, organism-based; procedure, shortened: as §2
Glucagon receptor [11] = biological target: Glucagon receptor (Rattus norvegicus, UniProt P30082); test: Inhibition of rat glucagon receptor
[12] = Bioavailability in orally dosed dog; format: ADME, organism-based, Canis lupus familiaris; conditions: in vivo, po; procedure, shortened: as §3
Rattus norvegicus [13] = test: Reduction of blood glucose level in glucagon-challenged iv dosed Sprague-dawley rat at > 3 mg/kg; format: functional, organism-based; set-up: dose 3 mg/kg
Procedure, shortened: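 Anesthetized rats received the compound intravenously across a range of doses 5 min before a 3 µg/kg glucagon load. The rise in blood glucose was followed.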

Mus musculus [14] = test: Reduction of blood glucose level in Umea ob/ob mouse at 100 mg/kg, po after 24 hrs; format: functional
Procedure, shortened: (§4)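 ob/ob mice (n = 6 per group), vehicle or compound at 100 mg/kg po. Blood glucose was measured before dosing and again at 2, 4, 6 and 24 h; the change from the predose value was reported.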

Mus musculus [15] = test: Reduction of blood glucose level in Umea ob/ob mouse at 100 mg/kg, po after 6 hrs; format: functional; procedure, shortened: as §4
Homo sapiens = organism: Homo sapiens; test: Selectivity for glucagon receptor over GLP1 receptor
Mus musculus [16] = test: Reduction of blood glucose level in Umea ob/ob mouse at 100 mg/kg, po after 4 hrs; format: functional; procedure, shortened: as §4
Mus musculus [17] = test: Reduction in cumulative food intake in Umea ob/ob mouse at 100 mg/kg, po; format: functional
Procedure, shortened: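 ob/ob mice given vehicle or compound at 100 mg/kg po; cumulative food intake per mouse recorded from 6 to 24 h postdose.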

Mus musculus [18] = test: Reduction of blood glucose level in Umea ob/ob mouse at 100 mg/kg, po after 2 hrs; format: functional; procedure, shortened: as §4
Mus musculus [19] = test: Blood glucose level in Umea ob/ob mouse at 100 mg/kg, po

Chain of Glucagon-like peptide 1 receptor (P43220 whole entry): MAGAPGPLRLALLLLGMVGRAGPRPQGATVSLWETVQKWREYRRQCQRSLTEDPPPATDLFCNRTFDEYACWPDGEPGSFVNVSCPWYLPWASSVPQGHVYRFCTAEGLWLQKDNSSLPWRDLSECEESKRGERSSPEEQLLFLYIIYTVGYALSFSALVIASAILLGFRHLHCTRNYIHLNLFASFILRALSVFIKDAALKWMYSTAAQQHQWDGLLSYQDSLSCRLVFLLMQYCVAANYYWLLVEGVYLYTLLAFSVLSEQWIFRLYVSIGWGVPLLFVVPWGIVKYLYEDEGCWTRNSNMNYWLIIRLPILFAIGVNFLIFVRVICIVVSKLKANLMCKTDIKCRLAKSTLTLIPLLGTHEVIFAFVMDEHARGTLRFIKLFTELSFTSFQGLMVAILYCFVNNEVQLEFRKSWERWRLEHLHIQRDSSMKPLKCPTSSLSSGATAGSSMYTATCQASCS
Chain of Glucagon receptor (Homo sapiens, UniProt P47871) (P47871 whole entry): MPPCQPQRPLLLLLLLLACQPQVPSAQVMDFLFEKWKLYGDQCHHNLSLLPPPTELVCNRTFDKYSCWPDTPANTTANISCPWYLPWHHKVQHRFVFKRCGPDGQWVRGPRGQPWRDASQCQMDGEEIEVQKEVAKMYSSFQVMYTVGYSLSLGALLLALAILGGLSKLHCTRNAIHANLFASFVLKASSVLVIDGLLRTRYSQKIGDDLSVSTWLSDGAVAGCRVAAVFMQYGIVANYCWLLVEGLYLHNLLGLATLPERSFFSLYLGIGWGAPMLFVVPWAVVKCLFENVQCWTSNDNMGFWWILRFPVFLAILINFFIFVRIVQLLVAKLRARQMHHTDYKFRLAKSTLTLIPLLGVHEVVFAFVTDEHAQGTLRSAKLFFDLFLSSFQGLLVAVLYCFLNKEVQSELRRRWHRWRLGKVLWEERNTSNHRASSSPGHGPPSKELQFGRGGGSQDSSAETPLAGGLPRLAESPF
Chain of Glucagon receptor (Rattus norvegicus, UniProt P30082) (P30082 whole entry): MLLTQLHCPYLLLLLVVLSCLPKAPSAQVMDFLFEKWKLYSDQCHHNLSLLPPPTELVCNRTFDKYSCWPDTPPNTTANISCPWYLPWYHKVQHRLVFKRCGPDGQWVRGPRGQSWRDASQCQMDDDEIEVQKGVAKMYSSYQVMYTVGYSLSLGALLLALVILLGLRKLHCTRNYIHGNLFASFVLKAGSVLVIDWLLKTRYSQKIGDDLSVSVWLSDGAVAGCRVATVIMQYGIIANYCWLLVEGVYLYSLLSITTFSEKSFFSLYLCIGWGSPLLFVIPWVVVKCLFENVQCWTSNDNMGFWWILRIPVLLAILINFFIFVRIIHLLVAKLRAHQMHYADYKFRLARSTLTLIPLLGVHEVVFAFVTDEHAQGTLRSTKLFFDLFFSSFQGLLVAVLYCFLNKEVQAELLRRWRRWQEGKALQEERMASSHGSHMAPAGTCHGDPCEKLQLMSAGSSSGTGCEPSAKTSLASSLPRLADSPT

## CC(C)(C)[C@H]1CC[C@H](N(Cc2ccc(C(=O)NCCC(=O)O)cc2)C(=O)Nc2ccc(C#N)cc2OC(F)(F)F)CC1
Liver microsomes
  Activity: 130 pmol/min

## O=C(O)CCNC(=O)c1ccc(CN(CCC(c2ccccc2)c2ccccc2)C(=O)c2ccc(Cl)nc2)cc1
[1]
  pIC50: 4.00
Glucagon receptor [2]
  pIC50: 5.15

## CC(C)(C)C1CCC(N(Cc2ccc(C(=O)NCCC(N)=O)cc2)C(=O)Nc2ccc(OC(F)(F)F)cc2)CC1 (centres undefined)
Glucagon receptor [2]
  pIC50: < 5.00

## O=C(O)CCNC(=O)c1ccc(CN(C(=O)Nc2ccc(OC(F)(F)F)cc2)c2ccc(C3CCCCC3)cc2)cc1
[3]
  half-life: 1.07 h
[4]
  Tmax: 4 h
Glucagon receptor [2]
  pIC50: 7.21
[5]
  bioavailability: 54%
Rattus norvegicus [6]
  AUC: 1600 ng·h/mL
[7]
  Cmax: 316 ng/mL

## O=C(O)CCNC(=O)c1ccc(CN(C(=O)Nc2ccc(OC(F)(F)F)cc2)C2CCC(C(=O)NCC3CC3)CC2)cc1 (centres undefined)
Glucagon receptor [2]
  pIC50: < 5.00

## CCCCC(CC)N(Cc1ccc(C(=O)NCCC(=O)O)cc1)C(=O)Nc1ccc(OC(F)(F)F)cc1 (centres undefined)
Glucagon receptor [2]
  pIC50: 6.85

## CC(C)(C)C1CCC(N(Cc2ccc(C(=O)NCC(=O)O)cc2)C(=O)Nc2ccc(OC(F)(F)F)cc2)CC1 (centres undefined)
Glucagon receptor [2]
  pIC50: 5.77

## COC1CCC(N(Cc2ccc(C(=O)NCCC(=O)O)cc2)C(=O)Nc2ccc(OC(F)(F)F)cc2)CC1 (centres undefined)
Glucagon receptor [2]
  pIC50: < 5.00

## CNC(=O)C1CCC(N(Cc2ccc(C(=O)NCCC(=O)O)cc2)C(=O)Nc2ccc(OC(F)(F)F)cc2)CC1 (centres undefined)
Glucagon receptor [2]
  pIC50: < 5.00

## CC(C)(CC(=O)O)NC(=O)c1ccc(CN(C(=O)Nc2ccc(OC(F)(F)F)cc2)C2CCC(C(C)(C)C)CC2)cc1 (centres undefined)
Glucagon receptor [2]
  pIC50: < 5.00

## CCCCc1ccc(NC(=O)N(Cc2ccc(C(=O)NCCC(=O)O)cc2)C2Cc3ccccc3C2)cc1
Glucagon receptor [2]
  pIC50: 6.75

## CC(C)(C)[C@H]1CC[C@H](N(Cc2ccc(C(=O)NCCC(=O)O)cc2)C(=O)Nc2cc(C(F)(F)F)cc(C(F)(F)F)c2)CC1
Liver microsomes
  Activity: 139 pmol/min

## CC(C)(C)[C@H]1CC[C@H](N(Cc2ccc(C(=O)NCCC(=O)O)cc2)C(=O)Nc2ccc(C#N)cc2)CC1
Glucagon receptor [2]
  pIC50: 5.98

## CC(C)(C)[C@H]1CC[C@H](N(Cc2ccc(C(=O)NCCC(=O)O)cc2)C(=O)Nc2ccc(OC(F)(F)F)cc2)CC1
Rattus norvegicus [8]
  Activity: Active
Liver microsomes
  Activity: 100 pmol/min
[3]
  half-life: 1.5 h
[1]
  pIC50: 6.00
[9]
  half-life: 1.68 h
[4]
  Tmax: 1 h
Glucagon receptor [2]
  pIC50: 7.26
[5]
  bioavailability: 17%
Rattus norvegicus [10]
  Activity: Dose-dependent effect
Rattus norvegicus [6]
  AUC: 217 ng·h/mL
[7]
  Cmax: 106 ng/mL
Glucagon receptor [11]
  pIC50: 7.25
[12]
  bioavailability: 10%

## CC(C)(C)[C@H]1CC[C@H](N(Cc2ccc(C(=O)NCCC(=O)O)cc2)C(=O)Nc2ccc(Cl)c(Cl)c2)CC1
Liver microsomes
  Activity: 232 pmol/min

## O=C(O)CCNC(=O)c1ccc(CN(C(=O)Nc2ccc(SC(F)(F)F)cc2)C2Cc3ccccc3C2)cc1
Glucagon receptor [2]
  pIC50: 6.58

## CC(C)c1ccc(NC(=O)N(Cc2ccc(C(=O)NCCC(=O)O)cc2)[C@H]2CC[C@H](C(C)(C)C)CC2)cc1
Liver microsomes
  Activity: 283 pmol/min
[3]
  half-life: 0.333 h
[4]
  Tmax: 0.25 h
Glucagon receptor [2]
  pIC50: 7.46
[5]
  bioavailability: 2%
Rattus norvegicus [6]
  AUC: 43.3 ng·h/mL
[7]
  Cmax: 40 ng/mL

## O=C(O)CCNC(=O)c1ccc(CN(C(=O)Nc2ccc(OC(F)(F)F)cc2)C2CCC(C(=O)O)CC2)cc1 (centres undefined)
Glucagon receptor [2]
  pIC50: < 5.00

## COCCCNC(=O)c1ccc(CN(C(=O)Nc2ccc(OC(F)(F)F)cc2)C2CCC(C(C)(C)C)CC2)cc1 (centres undefined)
Glucagon receptor [2]
  pIC50: < 5.00

## CC(C)(C)C1CCC(N(Cc2ccc(C(=O)NCCCC(=O)O)cc2)C(=O)Nc2ccc(OC(F)(F)F)cc2)CC1 (centres undefined)
Glucagon receptor [2]
  pIC50: < 5.00

## O=C(O)CCNC(=O)c1ccc(CN(CC(c2ccccc2)c2ccccc2)C(=O)c2csc3ccc(Cl)cc23)cc1
Glucagon receptor [2]
  pIC50: 6.94

## CCCC1CCC(N(Cc2ccc(C(=O)NCCC(=O)O)cc2)C(=O)Nc2ccc(OC(F)(F)F)cc2)CC1 (centres undefined)
Glucagon receptor [2]
  pIC50: 6.91

## CC(C)(C)C1CCC(N(Cc2ccc(C(=O)N3CCCC(C(=O)O)C3)cc2)C(=O)Nc2ccc(OC(F)(F)F)cc2)CC1 (centres undefined)
Glucagon receptor [2]
  pIC50: 6.00

## O=C(O)CCNC(=O)c1ccc(CN(C(=O)Nc2cc(Cl)cc(Cl)c2)c2ccc(C3=CCCCC3)cc2)cc1
Rattus norvegicus [13]
  Activity: Active
[3]
  half-life: 1.37 h
Mus musculus [14]
  Activity: 1.8 mM
Mus musculus [15]
  Activity: 9.5 mM
[1]
  pIC50: 5.31
[9]
  half-life: 1.53 h
[4]
  Tmax: 1 h
Homo sapiens
  Selectivity ratio: 180
Glucagon receptor [2]
  pIC50: 7.57
[5]
  bioavailability: 69%
Mus musculus [16]
  Activity: 8.4 mM
Mus musculus [17]
  Activity: 8.4 g
Rattus norvegicus [10]
  Activity: Dose-dependent effect
Rattus norvegicus [6]
  AUC: 2970 ng·h/mL
[7]
  Cmax: 275 ng/mL
Glucagon receptor [11]
  pIC50: 6.91
[12]
  bioavailability: 65%
Mus musculus [18]
  Activity: 6.8 mM
Mus musculus [19]
  Activity: 18.3 mM

## CC(C)(C)C1CCC(N(Cc2ccc(C(=O)NCC(=O)NO)cc2)C(=O)Nc2ccc(OC(F)(F)F)cc2)CC1 (centres undefined)
Glucagon receptor [2]
  pIC50: 5.53

## CC(C)(C)[C@H]1CC[C@H](N(Cc2ccc(C(=O)NCCC(=O)O)cc2)C(=O)Nc2ccc(OC(F)(F)F)cc2C#N)CC1
Liver microsomes
  Activity: 63 pmol/min
Glucagon receptor [2]
  pIC50: 7.25

Reference: ChEMBL document CHEMBL1139230, “New beta-alanine derivatives are orally available glucagon receptor antagonists” (J Med Chem, 2007)
